Tested on: Fibroblast
Assay: Multiplex assay against human fibroblast
Format: toxicity, cell-based
In short: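 Live cells were stained at seeding with Hoechst33342, BioTracker Green Microtubule Cytoskeleton Dye, MitoTracker Red and Annexin V Alexa Fluor 680. Following compound addition, they were imaged on a CQ1 microscope at 37°C and 5% CO2 and gated by CellPathfinder machine learning into Hoechst high-intensity objects or normal cells, with normal cells split into healthy, pyknosed or fragmented nuclei and pyknosed cells into mitotic or apoptotic. Tubulin, mitochondrial-mass and membrane-permeability phenotypes are per cents of healthy-nucleus cells.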

[1] = 12 h, 1 µM, compound concentration 1 uM, replicate 1
[2] = 12 h, 1 µM, compound concentration 1 uM, replicate 2
[3] = 12 h, 10 µM, compound concentration 10 uM, replicate 1
[4] = 12 h, 10 µM, compound concentration 10 uM, replicate 2
[5] = 24 h, 1 µM, compound concentration 1 uM, replicate 1
[6] = 24 h, 1 µM, compound concentration 1 uM, replicate 2
[7] = 24 h, 10 µM, compound concentration 10 uM, replicate 1
[8] = 24 h, 10 µM, compound concentration 10 uM, replicate 2
[9] = 48 h, 1 µM, compound concentration 1 uM, replicate 1
[10] = 48 h, 1 µM, compound concentration 1 uM, replicate 2
[11] = 48 h, 10 µM, compound concentration 10 uM, replicate 1
[12] = 48 h, 10 µM, compound concentration 10 uM, replicate 2

Q: What does the source list for `CCCSc1nc(N[C@@H]2C[C@H]2c2ccc(F)c(F)c2)c2nnn([C@@H]3C[C@H](OCCO)[C@@H](O)[C@H]3O)c2n1` [TICAGRELOR]?
A: Population Apoptotic (%) [1]: 55%; Population Fragmented Nuclei (%) [1]: 17%; Population Healthy Nuclei (%) [1]: 48%; Population Hoechst High Intensity Objects (%) [1]: 9%; Population Membrane Permeable-Phenotype (%) [1]: 21%; Population Mitochondria Different-Phenotype (%) [1]: 5%; Population Mitotic Cells (%) [1]: 44%; Population Normal (%) [1]: 90%; Population Pyknosed Nuclei (%) [1]: 33%; Population Tubulin-Different-Phenotype (%) [1]: 46%; Total Cell Count [1]: 179; Population Apoptotic (%) [2]: 66%; Population Fragmented Nuclei (%) [2]: 1%; Population Healthy Nuclei (%) [2]: 93%; Population Hoechst High Intensity Objects (%) [2]: 5%; Population Membrane Permeable-Phenotype (%) [2]: 5%; Population Mitochondria Different-Phenotype (%) [2]: 18%; Population Mitotic Cells (%) [2]: 33%; Population Normal (%) [2]: 94%; Population Pyknosed Nuclei (%) [2]: 4%; Population Tubulin-Different-Phenotype (%) [2]: 13%; Total Cell Count [2]: 82; Population Apoptotic (%) [3]: 56%; Population Fragmented Nuclei (%) [3]: 29%; Population Healthy Nuclei (%) [3]: 27%; Population Hoechst High Intensity Objects (%) [3]: 12%; Population Membrane Permeable-Phenotype (%) [3]: 12%; Population Mitochondria Different-Phenotype (%) [3]: 78%; Population Mitotic Cells (%) [3]: 43%; Population Normal (%) [3]: 87%; Population Pyknosed Nuclei (%) [3]: 43%; Population Tubulin-Different-Phenotype (%) [3]: 90%; Total Cell Count [3]: 139; Population Apoptotic (%) [4]: 75%; Population Fragmented Nuclei (%) [4]: 7%; Population Healthy Nuclei (%) [4]: 79%; Population Hoechst High Intensity Objects (%) [4]: 11%; Population Membrane Permeable-Phenotype (%) [4]: 43%; Population Mitochondria Different-Phenotype (%) [4]: 98%; Population Mitotic Cells (%) [4]: 25%; Population Normal (%) [4]: 88%; Population Pyknosed Nuclei (%) [4]: 12%; Population Tubulin-Different-Phenotype (%) [4]: 96%; Total Cell Count [4]: 67; Population Apoptotic (%) [5]: 43%; Population Fragmented Nuclei (%) [5]: 18%; Population Healthy Nuclei (%) [5]: 62%; Population Hoechst High Intensity Objects (%) [5]: 9%; Population Membrane Permeable-Phenotype (%) [5]: 26%; Population Mitochondria Different-Phenotype (%) [5]: 12%; Population Mitotic Cells (%) [5]: 56%; Population Normal (%) [5]: 90%; Population Pyknosed Nuclei (%) [5]: 19%; Population Tubulin-Different-Phenotype (%) [5]: 50%; Total Cell Count [5]: 172; Population Apoptotic (%) [6]: 57%; Population Fragmented Nuclei (%) [6]: 3%; Population Healthy Nuclei (%) [6]: 87%; Population Hoechst High Intensity Objects (%) [6]: 2%; Population Membrane Permeable-Phenotype (%) [6]: 4%; Population Mitochondria Different-Phenotype (%) [6]: 20%; Population Mitotic Cells (%) [6]: 42%; Population Normal (%) [6]: 97%; Population Pyknosed Nuclei (%) [6]: 8%; Population Tubulin-Different-Phenotype (%) [6]: 11%; Total Cell Count [6]: 81; Population Apoptotic (%) [7]: 55%; Population Fragmented Nuclei (%) [7]: 27%; Population Healthy Nuclei (%) [7]: 33%; Population Hoechst High Intensity Objects (%) [7]: 16%; Population Membrane Permeable-Phenotype (%) [7]: 18%; Population Mitochondria Different-Phenotype (%) [7]: 67%; Population Mitotic Cells (%) [7]: 44%; Population Normal (%) [7]: 83%; Population Pyknosed Nuclei (%) [7]: 38%; Population Tubulin-Different-Phenotype (%) [7]: 94%; Total Cell Count [7]: 133; Population Apoptotic (%) [8]: 83%; Population Fragmented Nuclei (%) [8]: 7%; Population Healthy Nuclei (%) [8]: 73%; Population Hoechst High Intensity Objects (%) [8]: 8%; Population Membrane Permeable-Phenotype (%) [8]: 65%; Population Mitochondria Different-Phenotype (%) [8]: 97%; Population Mitotic Cells (%) [8]: 16%; Population Normal (%) [8]: 91%; Population Pyknosed Nuclei (%) [8]: 19%; Population Tubulin-Different-Phenotype (%) [8]: 97%; Total Cell Count [8]: 80; Population Apoptotic (%) [9]: 44%; Population Fragmented Nuclei (%) [9]: 25%; Population Healthy Nuclei (%) [9]: 55%; Population Hoechst High Intensity Objects (%) [9]: 9%; Population Membrane Permeable-Phenotype (%) [9]: 16%; Population Mitochondria Different-Phenotype (%) [9]: 5%; Population Mitotic Cells (%) [9]: 55%; Population Normal (%) [9]: 90%; Population Pyknosed Nuclei (%) [9]: 19%; Population Tubulin-Different-Phenotype (%) [9]: 36%; Total Cell Count [9]: 167; Population Apoptotic (%) [10]: 66%; Population Fragmented Nuclei (%) [10]: 27%; Population Healthy Nuclei (%) [10]: 68%; Population Hoechst High Intensity Objects (%) [10]: 10%; Population Membrane Permeable-Phenotype (%) [10]: 18%; Population Mitochondria Different-Phenotype (%) [10]: 3%; Population Mitotic Cells (%) [10]: 33%; Population Normal (%) [10]: 89%; Population Pyknosed Nuclei (%) [10]: 3%; Population Tubulin-Different-Phenotype (%) [10]: 57%; Total Cell Count [10]: 88; Population Apoptotic (%) [11]: 69%; Population Fragmented Nuclei (%) [11]: 50%; Population Healthy Nuclei (%) [11]: 31%; Population Hoechst High Intensity Objects (%) [11]: 20%; Population Membrane Permeable-Phenotype (%) [11]: 22%; Population Mitochondria Different-Phenotype (%) [11]: 62%; Population Mitotic Cells (%) [11]: 30%; Population Normal (%) [11]: 79%; Population Pyknosed Nuclei (%) [11]: 18%; Population Tubulin-Different-Phenotype (%) [11]: 90%; Total Cell Count [11]: 159; Population Apoptotic (%) [12]: 75%; Population Fragmented Nuclei (%) [12]: 32%; Population Healthy Nuclei (%) [12]: 61%; Population Hoechst High Intensity Objects (%) [12]: 5%; Population Membrane Permeable-Phenotype (%) [12]: 2%; Population Mitochondria Different-Phenotype (%) [12]: 84%; Population Mitotic Cells (%) [12]: 25%; Population Normal (%) [12]: 94%; Population Pyknosed Nuclei (%) [12]: 6%; Population Tubulin-Different-Phenotype (%) [12]: 92%; Total Cell Count [12]: 135

Source: ChEMBL document CHEMBL4689842, “EUbOPEN Chemogenomics Library wave 1” (2021)
